Source: ChEMBL document CHEMBL2203112, “Synthesis, evaluation of anti-HIV-1 and anti-HCV activity of novel 2',3'-dideoxy-2',2'-difluoro-4'-azanucleosides” (Bioorg Med Chem, 2012)
Activity calls are given as the source filed them. No cut-off for these calls is given here.

Legend:
[1] = tested on: Vero; assay: Cytotoxicity against african green monkey Vero cells; type: cell-based; conditions: Chlorocebus sabaeus
Procedure, shortened: (§1)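 Cytotoxicity measured in lymphocytic CEM cells and in Vero (African green monkey kidney) cells; expressed as IC50 (μM).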

[2] = tested on: CCRF-CEM; assay: Cytotoxicity against human CEM cells; type: cell-based; procedure, shortened: as §1
[3] = tested on: PBMC; assay: Cytotoxicity against human PBMC; type: cell-based
Procedure, shortened: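 Cytotoxicity measured in uninfected, phytohemagglutinin-stimulated human PBM cells; expressed as IC50 (μM).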

[4] = tested on: Hepatitis C virus; assay: Antiviral activity against HCV assessed as inhibition of viral replication at 10 uM; type: functional, organism-based; conditions: Hepacivirus hominis
Procedure, shortened: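 HCV replicon assay with a single test concentration of 10 μM; 2′-C-Me-cytidine served as positive control.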

[5] = tested on: Human immunodeficiency virus 1; assay: Antiviral activity against HIV1 LAI infected in human PBMC assessed as inhibition of viral replication; type: functional, organism-based; conditions: Human immunodeficiency virus 1, LAI

Structure (SMILES) | IC50 [1] | IC50 [2] | IC50 [3] | inhibition [4] | EC50 [5] | EC90 [5]
CC(C)(C)OC(=O)N1[C@H](CO)CC(F)(F)[C@H]1n1cc(F)c(=O)[nH]c1=O | > 100 µM | > 100 µM | 30.5 µM | inactive | 36.9 µM | 75.6 µM
CC(C)(C)OC(=O)N1[C@H](CO)CC(F)(F)[C@@H]1n1cc(F)c(=O)[nH]c1=O | > 100 µM | > 100 µM | 28.2 µM | inactive | 44.5 µM | 90.8 µM
CC(C)(C)OC(=O)N1[C@H](CO)CC(F)(F)[C@@H]1n1ccc(=O)[nH]c1=O | 44.4 µM | > 100 µM | 81.4 µM | inactive | > 100 µM | > 100 µM
CC(C)(C)OC(=O)N1[C@H](CO)CC(F)(F)[C@H]1n1ccc(=O)[nH]c1=O | > 100 µM | > 100 µM | > 100 µM | inactive | > 100 µM | > 100 µM
CC(C)(C)OC(=O)N1C(n2cnc3c(Cl)ncnc32)C(F)(F)C[C@H]1CO (single isomer, unassigned; 26) [listing 1 of 2 here] | > 100 µM | 57.1 µM | > 100 µM |  | > 100 µM | > 100 µM
CC(C)(C)OC(=O)N1C(n2cnc3c(Cl)ncnc32)C(F)(F)C[C@H]1CO (single isomer, unassigned; 26) [listing 2 of 2 here] |  |  |  | inactive |  | 
CC(C)(C)OC(=O)N1C(n2cnc3c(Cl)ncnc32)C(F)(F)C[C@H]1CO (single isomer, unassigned; 27) [listing 1 of 2 here] | > 100 µM | 38.1 µM | 58.1 µM |  | 64.5 µM | > 100 µM
CC(C)(C)OC(=O)N1C(n2cnc3c(Cl)ncnc32)C(F)(F)C[C@H]1CO (single isomer, unassigned; 27) [listing 2 of 2 here] |  |  |  | inactive |  | 
CC(C)(C)OC(=O)N1C(n2cnc3ncnc(Cl)c32)C(F)(F)C[C@H]1CO (single isomer, unassigned; 28) [listing 1 of 2 here] | > 100 µM | > 100 µM | > 100 µM |  | > 100 µM | > 100 µM
CC(C)(C)OC(=O)N1C(n2cnc3ncnc(Cl)c32)C(F)(F)C[C@H]1CO (single isomer, unassigned; 28) [listing 2 of 2 here] |  |  |  | inactive |  | 
CC(C)(C)OC(=O)N1C(n2cnc3ncnc(Cl)c32)C(F)(F)C[C@H]1CO (single isomer, unassigned; 29) [listing 1 of 2 here] | > 100 µM | 55.4 µM | 59.5 µM |  | 92.3 µM | > 100 µM
CC(C)(C)OC(=O)N1C(n2cnc3ncnc(Cl)c32)C(F)(F)C[C@H]1CO (single isomer, unassigned; 29) [listing 2 of 2 here] |  |  |  | inactive |  | 
CC(C)(C)OC(=O)N1C(n2cnc3c(N)ncnc32)C(F)(F)C[C@H]1CO (single isomer, unassigned; 30) [listing 1 of 2 here] | > 100 µM | > 100 µM | > 100 µM |  | > 100 µM | > 100 µM
CC(C)(C)OC(=O)N1C(n2cnc3c(N)ncnc32)C(F)(F)C[C@H]1CO (single isomer, unassigned; 30) [listing 2 of 2 here] |  |  |  | inactive |  | 
CC(C)(C)OC(=O)N1C(n2cnc3c(N)ncnc32)C(F)(F)C[C@H]1CO (single isomer, unassigned; 31) [listing 1 of 2 here] | > 100 µM | > 100 µM | > 100 µM |  | > 100 µM | > 100 µM
CC(C)(C)OC(=O)N1C(n2cnc3c(N)ncnc32)C(F)(F)C[C@H]1CO (single isomer, unassigned; 31) [listing 2 of 2 here] |  |  |  | inactive |  | 
CC(C)(C)OC(=O)N1C(n2cnc3ncnc(N)c32)C(F)(F)C[C@H]1CO (single isomer, unassigned; 32) [listing 1 of 2 here] | > 100 µM | > 100 µM | > 100 µM |  | > 100 µM | > 100 µM
CC(C)(C)OC(=O)N1C(n2cnc3ncnc(N)c32)C(F)(F)C[C@H]1CO (single isomer, unassigned; 32) [listing 2 of 2 here] |  |  |  | inactive |  | 
CC(C)(C)OC(=O)N1C(n2cnc3ncnc(N)c32)C(F)(F)C[C@H]1CO (single isomer, unassigned; 33) [listing 1 of 2 here] | > 100 µM | > 100 µM | > 100 µM |  | > 100 µM | > 100 µM
CC(C)(C)OC(=O)N1C(n2cnc3ncnc(N)c32)C(F)(F)C[C@H]1CO (single isomer, unassigned; 33) [listing 2 of 2 here] |  |  |  | inactive |  | 
Cc1cn([C@H]2C[C@H](N=[N+]=[N-])[C@@H](CO)O2)c(=O)[nH]c1=O [ZIDOVUDINE] |  |  | > 100 µM | inactive |  | 0.0027 µM
